Published values from different studies.
Target: Phosphatidylinositol 4-phosphate 5-kinase type-1 alpha (PIP5K1A, Homo sapiens, UniProt Q99755)

| SMILES | read-out | mode | technique | concentration | measurement | result |
| --- | --- | --- | --- | --- | --- | --- |
| COc1cc(Cl)c(C(=O)N[C@@H](CN[C@H]2CC[C@@H](N)CC2)Cc2ccc(C#N)cc2)cc1-c1ccc(CN[C@H](C)c2ccc(C)cc2)o1 | enzyme activity | inhibitor | – | 1 µM | remaining activity | 106% |
| Cc1cc(NC(=O)c2cccc3cc(-c4cccc5[nH]nc(N)c45)ccc23)ccc1F | enzyme activity | inhibitor | – | 0.1 µM | activity vs control | 96% |
| Cc1cnc(NC2CCOCC2)nc1-n1cnc(C(=O)NC(CN)c2cc(F)cc(Cl)c2)c1 (centres unmarked) | enzyme activity | inhibitor | radiometric | 1 µM | remaining activity | 100% |
| CN1CC(Oc2cnc(C#N)cc2-c2ccn3nc(NC(=O)C4CC4)cc3c2)C1 | enzyme activity | inhibitor | – | 1 µM | inhibition | 0% |
| CS(=O)(=O)Nc1cccc(-c2csc(NC(=O)CSc3nc4nccnc4c(=O)n3CCc3ccccc3)n2)c1 | enzyme activity | inhibitor | – | 10 µM | inhibition | -1% |
| Cc1ccc(C(=O)Nc2ccc(CN3CCN(C)CC3)c(C(F)(F)F)c2)cc1C#Cc1cnc2cccnn12 | enzyme activity | inhibitor | – | 23.5 nM | remaining activity | 79% |
| CCOCCn1cc(C(=O)Nc2ccc(-n3nc(-c4cccnc4)cc3C(F)(F)F)cn2)ccc1=O | cell-free assay | – | competition with immobilised ligand | 1 µM | remaining binding | 100% |
| O=C(CSc1nc2nccnc2c(=O)n1CCc1ccccc1)Nc1nccs1 | enzyme activity | inhibitor | – | 10 µM | inhibition | -2% |
| Nc1ncnc2occ(-c3ccc(NC(=O)Nc4cc(C(F)(F)F)ccc4F)cc3)c12 | enzyme activity | inhibitor | – | 20 µM | remaining activity | 60% |
| Cc1ccc(NC(=O)c2ccc(C)c(C(F)(F)F)c2)cc1C#Cc1nn(C2CCC(O)CC2)c2ncnc(N)c12 (centres unmarked) | cell-free assay | inhibitor | – | 10 µM | remaining signal | 102% |
| COCCOc1nc(-c2ccc(Cl)nc2)nc2c1CN(C(=O)c1ncn3ccccc13)CC2 | cell-free assay | – | competition with immobilised ligand | 0.1 µM | remaining binding | 100% |
